According to ChEMBL document CHEMBL4152390, “Discovery of the First-in-Class Dual Histone Deacetylase-Proteasome Inhibitor” (J Med Chem, 2018):
Activity calls are given as the source filed them. No cut-off for these calls is given here.

Assays:
[1] = target: Histone deacetylase 3/Nuclear receptor corepressor 2 (HDAC3/NCoR2) (Homo sapiens, UniProt O15379); assay type: ADME, cell-based
[2] = target: T1, Protein deacetylase HDAC6 (Homo sapiens) (UniProt Q9UBN7); experiment: Inhibition of HDAC6 in human SEM cells assessed as increase in acetyl-alpha tubulin expression at 0.1 to 10 uM after 24 hrs by immunoblot assay; assay type: cell-based
T1 sequence (whole entry): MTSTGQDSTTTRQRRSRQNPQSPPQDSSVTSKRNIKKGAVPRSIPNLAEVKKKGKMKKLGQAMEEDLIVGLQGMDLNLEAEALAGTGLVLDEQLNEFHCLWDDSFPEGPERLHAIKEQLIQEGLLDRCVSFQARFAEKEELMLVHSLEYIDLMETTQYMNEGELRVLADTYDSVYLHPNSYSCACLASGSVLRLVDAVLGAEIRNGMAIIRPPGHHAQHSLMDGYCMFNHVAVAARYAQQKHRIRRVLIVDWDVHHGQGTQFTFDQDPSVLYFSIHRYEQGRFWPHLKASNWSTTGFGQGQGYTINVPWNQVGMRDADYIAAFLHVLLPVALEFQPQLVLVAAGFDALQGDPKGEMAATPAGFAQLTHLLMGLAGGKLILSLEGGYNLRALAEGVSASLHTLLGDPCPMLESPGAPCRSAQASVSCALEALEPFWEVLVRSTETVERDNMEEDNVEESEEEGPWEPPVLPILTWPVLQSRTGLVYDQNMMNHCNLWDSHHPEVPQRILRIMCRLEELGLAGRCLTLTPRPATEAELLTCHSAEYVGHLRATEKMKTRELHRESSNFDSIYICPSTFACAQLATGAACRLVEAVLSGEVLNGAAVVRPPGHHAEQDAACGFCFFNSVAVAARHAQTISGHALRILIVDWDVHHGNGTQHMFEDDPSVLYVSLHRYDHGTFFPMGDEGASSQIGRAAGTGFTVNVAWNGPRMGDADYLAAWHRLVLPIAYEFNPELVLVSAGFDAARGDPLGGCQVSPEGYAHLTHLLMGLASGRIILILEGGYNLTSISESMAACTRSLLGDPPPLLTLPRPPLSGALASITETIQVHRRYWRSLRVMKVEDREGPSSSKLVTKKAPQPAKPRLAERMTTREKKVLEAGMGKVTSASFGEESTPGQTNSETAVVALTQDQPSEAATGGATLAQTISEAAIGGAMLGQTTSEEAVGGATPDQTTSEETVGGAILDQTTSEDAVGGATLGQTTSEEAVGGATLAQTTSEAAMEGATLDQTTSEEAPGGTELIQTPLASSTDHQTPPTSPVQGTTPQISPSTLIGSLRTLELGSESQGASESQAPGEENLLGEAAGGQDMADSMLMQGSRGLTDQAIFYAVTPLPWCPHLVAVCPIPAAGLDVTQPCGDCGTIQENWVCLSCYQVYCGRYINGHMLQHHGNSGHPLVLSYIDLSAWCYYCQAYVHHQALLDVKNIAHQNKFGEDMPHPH
Method in brief: (§1)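 Cells exposed for 24 h at indicated concentrations; lysates immunoblotted for acetyl-α-tubulin, acetyl-histone H3, PARP, with GAPDH as loading control.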

[3] = target: T1, Protein deacetylase HDAC6 (Homo sapiens); experiment: Inhibition of HDAC6 in human HL60 cells assessed as increase in acetyl-histone H3 expression at 0.1 to 10 uM after 24 hrs by immunoblot assay; assay type: cell-based
Method in brief: as §1

[4] = target: T1, Protein deacetylase HDAC6 (Homo sapiens); experiment: Inhibition of HDAC6 in imatinib-resistant human SUP-B15 cells assessed as increase in acetyl-histone H3 expression at 0.1 to 10 uM after 24 hrs by immunoblot assay; assay type: cell-based
Method in brief: as §1

Homo sapiens = species: Homo sapiens; experiment: Inhibition of HDAC6/chymotrypsin-like activity of 20S proteasome in human HL60 cells assessed as increase in cleaved PARP expression at 0.1 to 10 uM after 24 hrs by immunoblot assay; assay type: cell-based
Method in brief: as §1

SEM cells [5] = experiment: Inhibition of HDAC6/chymotrypsin-like activity of 20S proteasome in human SEM cells assessed as increase in cleaved PARP expression at 0.1 to 10 uM after 24 hrs by immunoblot assay; assay type: cell-based
Method in brief: as §1

PBMC = experiment: cells; assay type: ADME, cell-based; details: Homo sapiens, 72 h
SEM cells [6] = experiment: Induction of apoptosis in human SEM cells at IC50 to 2 times IC50 after 48 hrs by annexin V/propidium iodide staining-based FACS analysis relative to control; assay type: functional
Method in brief: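 After 48 h treatment at IC50 or 2x IC50, cells double-stained with annexin V and PI and analysed by FACS. Cells scored as living, early apoptotic (annexin V+), late apoptotic (both+) or necrotic (PI+).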

SEM cells [7] = experiment: Induction of early differentiation of human SEM cells assessed as increase in CD11b expression at IC50 to 2 times IC50 after 72 hrs by FACS analysis; assay type: functional, cell-based
Method in brief: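 Surface CD11b and CD14 measured by FACS using fluorochrome-coupled monoclonal antibodies with matched isotype controls, after treatment in liquid medium.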

SEM cells [8] = experiment: Inhibition of HDAC6/chymotrypsin-like activity of 20S proteasome in human SEM cells assessed as increase in HSP70 protein expression at 0.1 to 10 uM after 18 hrs by Western blot assay; assay type: cell-based
Method in brief: (§2)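 Cells treated 18 h at indicated concentrations; lysates analysed by western blot for heat shock (Grp94, HSP70, HSP40, HSP27), UPR (BIP, ATF4, ATF6, pJNK) and autophagy (LC3B, p62) proteins.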

SEM cells [9] = experiment: Inhibition of HDAC6/chymotrypsin-like activity of 20S proteasome in human SEM cells assessed as increase in ATF4 protein expression at 0.1 to 10 uM after 18 hrs by Western blot assay; assay type: cell-based
Method in brief: as §2

SEM cells [10] = experiment: Inhibition of HDAC6/chymotrypsin-like activity of 20S proteasome in human SEM cells assessed as increase in ATF6 protein expression at 0.1 to 10 uM after 18 hrs by Western blot assay; assay type: cell-based
Method in brief: as §2

SEM cells [11] = experiment: Inhibition of HDAC6/chymotrypsin-like activity of 20S proteasome in human SEM cells assessed as increase in phosphorylated JNK protein expression at 0.1 to 10 uM after 18 hrs by Western blot assay; assay type: cell-based
Method in brief: as §2

Histone deacetylase 8 = target: T2, Histone deacetylase 8 (Homo sapiens, UniProt Q9BY41); experiment: Inhibition of C-terminal His-tagged recombinant human HDAC8 expressed in baculovirus infected insect cells using RHK(Ac)K(Ac)AMC as substrate by fluorescence-based assay
T2 sequence (Q9BY41 whole entry): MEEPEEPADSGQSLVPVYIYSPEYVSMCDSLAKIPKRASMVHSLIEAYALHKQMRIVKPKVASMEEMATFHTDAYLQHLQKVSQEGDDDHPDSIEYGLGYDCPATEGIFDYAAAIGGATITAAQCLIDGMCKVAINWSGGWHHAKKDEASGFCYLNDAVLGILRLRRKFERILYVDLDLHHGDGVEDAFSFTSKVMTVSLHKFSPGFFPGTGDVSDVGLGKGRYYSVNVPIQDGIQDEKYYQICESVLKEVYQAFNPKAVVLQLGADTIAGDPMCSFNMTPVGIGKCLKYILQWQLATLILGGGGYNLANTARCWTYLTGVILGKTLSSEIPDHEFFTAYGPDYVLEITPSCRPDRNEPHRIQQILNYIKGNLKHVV

Histone deacetylase 3/Nuclear receptor corepressor 2 (HDAC3/NCoR2), sequence (O15379 whole entry): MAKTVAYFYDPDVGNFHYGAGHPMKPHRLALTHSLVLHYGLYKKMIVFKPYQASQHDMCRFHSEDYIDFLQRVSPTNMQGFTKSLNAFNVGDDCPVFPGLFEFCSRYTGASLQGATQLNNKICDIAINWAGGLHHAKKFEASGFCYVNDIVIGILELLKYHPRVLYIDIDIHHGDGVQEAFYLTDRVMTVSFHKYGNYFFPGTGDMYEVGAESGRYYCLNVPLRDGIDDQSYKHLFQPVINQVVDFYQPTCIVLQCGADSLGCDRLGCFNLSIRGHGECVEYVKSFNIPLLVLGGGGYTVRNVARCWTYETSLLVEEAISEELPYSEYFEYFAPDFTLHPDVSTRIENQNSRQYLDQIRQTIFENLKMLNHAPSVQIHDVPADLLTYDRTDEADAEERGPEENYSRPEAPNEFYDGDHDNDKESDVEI
Histone deacetylase 3/Nuclear receptor corepressor 2 (HDAC3/NCoR2), sequence (Q9Y618 whole entry, further chain): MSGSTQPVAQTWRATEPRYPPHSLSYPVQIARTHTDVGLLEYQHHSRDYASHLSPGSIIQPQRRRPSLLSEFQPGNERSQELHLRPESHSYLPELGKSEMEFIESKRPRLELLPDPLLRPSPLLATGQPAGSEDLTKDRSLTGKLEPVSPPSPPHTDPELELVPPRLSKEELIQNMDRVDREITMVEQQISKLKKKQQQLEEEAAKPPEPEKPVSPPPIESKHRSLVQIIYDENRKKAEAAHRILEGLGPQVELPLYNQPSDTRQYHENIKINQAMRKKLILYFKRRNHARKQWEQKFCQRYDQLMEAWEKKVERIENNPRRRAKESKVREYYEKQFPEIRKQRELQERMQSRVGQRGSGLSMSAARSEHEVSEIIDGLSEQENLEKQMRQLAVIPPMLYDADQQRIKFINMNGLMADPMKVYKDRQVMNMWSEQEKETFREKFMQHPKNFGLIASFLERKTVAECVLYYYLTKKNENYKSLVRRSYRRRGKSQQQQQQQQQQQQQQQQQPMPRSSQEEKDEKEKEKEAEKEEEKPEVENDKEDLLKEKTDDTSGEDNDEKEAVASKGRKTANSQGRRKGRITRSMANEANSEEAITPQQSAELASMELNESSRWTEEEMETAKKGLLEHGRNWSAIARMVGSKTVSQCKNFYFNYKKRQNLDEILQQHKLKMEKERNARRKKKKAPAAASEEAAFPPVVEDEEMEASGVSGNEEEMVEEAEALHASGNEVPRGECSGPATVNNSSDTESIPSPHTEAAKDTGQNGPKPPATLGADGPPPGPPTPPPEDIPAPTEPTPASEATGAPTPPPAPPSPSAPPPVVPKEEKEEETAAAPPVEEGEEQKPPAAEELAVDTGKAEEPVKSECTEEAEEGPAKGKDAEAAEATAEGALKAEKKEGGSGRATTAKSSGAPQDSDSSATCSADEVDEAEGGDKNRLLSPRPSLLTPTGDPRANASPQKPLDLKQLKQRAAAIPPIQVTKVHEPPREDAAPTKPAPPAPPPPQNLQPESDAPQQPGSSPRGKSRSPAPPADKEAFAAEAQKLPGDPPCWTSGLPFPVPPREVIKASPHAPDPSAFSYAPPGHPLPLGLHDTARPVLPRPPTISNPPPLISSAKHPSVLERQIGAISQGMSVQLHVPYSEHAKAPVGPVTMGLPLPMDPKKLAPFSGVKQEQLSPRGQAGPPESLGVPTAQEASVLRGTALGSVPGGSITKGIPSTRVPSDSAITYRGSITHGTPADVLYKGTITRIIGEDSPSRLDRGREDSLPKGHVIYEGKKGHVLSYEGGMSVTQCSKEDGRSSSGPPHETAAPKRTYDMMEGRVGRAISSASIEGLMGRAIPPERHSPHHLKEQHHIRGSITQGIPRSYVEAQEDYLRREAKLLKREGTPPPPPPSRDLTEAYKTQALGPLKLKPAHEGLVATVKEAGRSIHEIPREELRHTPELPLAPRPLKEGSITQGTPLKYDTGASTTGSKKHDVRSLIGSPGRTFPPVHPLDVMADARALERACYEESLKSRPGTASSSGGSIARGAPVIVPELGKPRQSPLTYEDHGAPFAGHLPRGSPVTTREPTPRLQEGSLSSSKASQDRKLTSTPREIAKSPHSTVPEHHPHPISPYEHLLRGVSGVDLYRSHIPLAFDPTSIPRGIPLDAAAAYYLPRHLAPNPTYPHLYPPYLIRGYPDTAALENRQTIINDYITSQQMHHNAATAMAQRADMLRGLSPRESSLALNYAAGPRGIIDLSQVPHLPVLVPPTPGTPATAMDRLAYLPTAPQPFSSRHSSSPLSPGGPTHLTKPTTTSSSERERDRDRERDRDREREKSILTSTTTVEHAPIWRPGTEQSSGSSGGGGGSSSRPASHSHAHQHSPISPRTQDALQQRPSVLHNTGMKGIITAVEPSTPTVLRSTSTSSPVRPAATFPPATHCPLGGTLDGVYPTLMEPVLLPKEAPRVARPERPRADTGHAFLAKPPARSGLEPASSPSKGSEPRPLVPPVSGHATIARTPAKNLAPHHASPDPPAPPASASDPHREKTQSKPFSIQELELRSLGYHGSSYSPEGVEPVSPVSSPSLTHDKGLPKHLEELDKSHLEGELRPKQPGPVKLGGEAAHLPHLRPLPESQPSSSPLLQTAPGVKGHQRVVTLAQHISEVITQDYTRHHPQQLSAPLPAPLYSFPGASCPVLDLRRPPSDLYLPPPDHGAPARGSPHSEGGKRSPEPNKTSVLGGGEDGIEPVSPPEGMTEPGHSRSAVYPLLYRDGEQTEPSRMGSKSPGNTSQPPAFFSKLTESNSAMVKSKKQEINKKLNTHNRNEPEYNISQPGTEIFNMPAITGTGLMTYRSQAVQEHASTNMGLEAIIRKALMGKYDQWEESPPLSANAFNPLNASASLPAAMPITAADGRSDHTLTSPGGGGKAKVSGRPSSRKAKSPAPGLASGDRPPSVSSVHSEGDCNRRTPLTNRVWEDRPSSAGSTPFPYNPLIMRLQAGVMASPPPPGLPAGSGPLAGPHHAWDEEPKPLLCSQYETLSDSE

With `C[C@H](NC(=O)[C@H](CC(=O)NCC(C)(C)C)NC(=O)c1ccc(C(=O)NO)cc1)C(=O)NCc1ccccc1` the IC50 [1] was 15 µM, the inhibition [2] was “Active” and the inhibition [3] was “Active”. The inhibition [4] was “Active”, the inhibition (Homo sapiens) was “Active” and the inhibition (SEM cells [5]) was “Active”. For the same compound, the IC50 (PBMC) was greater than 25 µM, the “fold change (FC)” value (SEM cells [6]) was 5 and the Activity (SEM cells [7]) was “Active”. For the same compound, the inhibition (SEM cells [8]) was “Active”, the inhibition (SEM cells [9]) was “Active” and the inhibition (SEM cells [10]) was “Active”. The inhibition (SEM cells [11]) was “Active” and the IC50 (Histone deacetylase 8) was 0.53 µM.
